Activity calls are given as the source filed them. No cut-off for these calls is given here.

The nature of data set [1]: Drug concentration in plasma of mouse at 10 mg/kg, po within 1 hr. Format: ADME, organism-based.
A short description of data set [2]: Drug metabolism in human liver-on-chip assessed as compound oxidization at 12a' or 13' of omega-carboxylic acid incubated for 48 hrs by UPLC-MS/MS anlaysis. Format: ADME, tissue-based. The essentials:
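Liver-on-chip built from differentiated HepaRG cells (hepatocyte-like and biliary-like) with a HUVEC endothelial layer. Loaded with compound at 1 μM and incubated 48 h; compound and metabolites quantified from extracted chromatograms; n = 3 independent experiments.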

The target in data set [3] is T1, Prostaglandin G/H synthase 2 (Homo sapiens) (UniProt P35354).
T1 sequence (whole entry): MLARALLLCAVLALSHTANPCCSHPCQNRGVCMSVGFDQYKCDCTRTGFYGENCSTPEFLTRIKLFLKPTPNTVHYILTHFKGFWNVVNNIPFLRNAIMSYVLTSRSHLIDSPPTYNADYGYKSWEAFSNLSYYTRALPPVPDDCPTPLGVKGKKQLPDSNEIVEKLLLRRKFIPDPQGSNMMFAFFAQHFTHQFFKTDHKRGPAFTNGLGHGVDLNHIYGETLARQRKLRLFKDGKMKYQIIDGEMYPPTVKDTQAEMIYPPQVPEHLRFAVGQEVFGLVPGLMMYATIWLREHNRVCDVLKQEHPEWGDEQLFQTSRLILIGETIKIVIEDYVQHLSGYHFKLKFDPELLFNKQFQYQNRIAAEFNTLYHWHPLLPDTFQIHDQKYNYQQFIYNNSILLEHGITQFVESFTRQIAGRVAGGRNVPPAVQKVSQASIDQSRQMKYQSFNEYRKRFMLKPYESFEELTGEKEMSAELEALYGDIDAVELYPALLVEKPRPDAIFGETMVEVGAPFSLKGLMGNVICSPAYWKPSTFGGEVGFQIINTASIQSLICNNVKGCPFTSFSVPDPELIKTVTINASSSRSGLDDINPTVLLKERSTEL
The experiment in a line: Inhibition of recombinant human COX-2 assessed as reduction in 12-HHT formation at 10 uM using arachidonic acid as substrate preincubated for 6 mins followed by substrate addition by RPL-HPLC method.

Data set [4] has as its target T2, Bifunctional epoxide hydrolase 2 (Homo sapiens) (UniProt P34913).
T2 sequence (whole entry): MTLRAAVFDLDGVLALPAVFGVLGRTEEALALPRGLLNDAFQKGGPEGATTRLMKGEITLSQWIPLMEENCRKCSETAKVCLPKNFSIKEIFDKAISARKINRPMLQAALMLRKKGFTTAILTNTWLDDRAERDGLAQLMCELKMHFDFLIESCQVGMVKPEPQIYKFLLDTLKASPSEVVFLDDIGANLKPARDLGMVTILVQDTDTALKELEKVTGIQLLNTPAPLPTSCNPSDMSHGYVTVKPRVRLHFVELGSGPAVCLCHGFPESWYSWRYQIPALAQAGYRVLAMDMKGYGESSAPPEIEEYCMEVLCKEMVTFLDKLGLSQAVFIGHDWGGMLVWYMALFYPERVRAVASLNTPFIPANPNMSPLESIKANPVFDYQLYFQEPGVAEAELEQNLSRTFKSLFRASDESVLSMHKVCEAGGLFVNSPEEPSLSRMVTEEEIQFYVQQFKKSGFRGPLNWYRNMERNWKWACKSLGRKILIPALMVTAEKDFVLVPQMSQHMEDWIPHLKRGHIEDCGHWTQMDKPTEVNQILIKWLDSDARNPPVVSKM
The data set can be described thus: Inhibition of recombinant human sEH expressed in Sf9 insect cells at 10 uM using PHOME as substrate preincubated for 10 mins followed by substrate addition and measured after 60 mins by fluorescence microplate method. The note with it: time 70.0 min.

The target of data set [5] is T3, Prostaglandin E synthase (Homo sapiens) (UniProt O14684).
T3 sequence (whole entry): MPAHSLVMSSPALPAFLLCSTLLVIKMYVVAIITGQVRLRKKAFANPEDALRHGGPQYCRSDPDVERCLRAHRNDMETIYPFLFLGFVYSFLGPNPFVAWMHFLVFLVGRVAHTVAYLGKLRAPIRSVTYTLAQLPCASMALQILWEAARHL
The data set can be described thus: Inhibition of mPEGS1 in pathogenic Escherichia coli-stimulated human macrophages M1 at 1 uM by UPLC-MS/MS analysis. The note with it: Macrophage. The essentials: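 M1 macrophages obtained by GM-CSF differentiation for 6 days, then LPS/IFN-γ polarization for 48 h. Treated with compound at 1 μM and stimulated with pathogenic E. coli; lipid mediator network profiled by metabololipidomics against vehicle.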

The test system of data set [6] is Keratinocyte. The experiment in a line: Antiinflammatory activity in cytokine cocktail-induced reconstructed human epidermis model assessed as reduction in IL-8 level at 5 to 25 uM after 4 days by ELISA. Format: functional, cell-based. As to conditions: dose 5-25 µM, time 4.0 day. The gist of the method: (§1)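 Reconstructed human epidermis exposed to compound and stressed with a cytokine cocktail for 4 days. Readouts: IL-8 in growth medium, H&E morphology, transepidermal water loss, stratum corneum permeability to Lucifer yellow with DAPI nuclear stain, and surface pH. n = 2–3 independent experiments.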

Data set [7] relates to Keratinocyte. The data set can be described thus: Antiinflammatory activity in cytokine cocktail-induced reconstructed human epidermis model assessed as attenuation of epidermal disorganization at 5 to 25 uM after 4 days by HE staining based assay. Format: functional, cell-based. As to conditions: dose 5-25 µM, time 4.0 day. The gist of the method:
as §1

Data set [8] deals with Keratinocyte. The experiment in a line: Antiinflammatory activity in cytokine cocktail-induced reconstructed human epidermis model assessed as improved skin barrier functions at 5 to 25 uM after 4 days. Format: functional, cell-based. As to conditions: dose 5-25 µM, time 4.0 day. The gist of the method:
as §1

Data set [9] concerns Keratinocyte. The data set can be described thus: Antiinflammatory activity in cytokine cocktail-induced reconstructed human epidermis model assessed as effect on TSLP expression at 5 to 25 uM after 4 days by ELISA. Format: functional, cell-based. As to conditions: dose 5-25 µM, time 4.0 day.
Data set [10] deals with Mus musculus. The data set can be described thus: Antiinflammatory activity in zymosan-induced CD-1 mouse peritonitis model assessed as reduction in vascular permeability at 10 mg/kg, ip preincubated with compound for 30 mins followed by zymosan addition and measured after 30 mins. In kind it is functional, organism-based. As to conditions: time 60.0 min. The essentials:
(§2)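 Zymosan peritonitis with compound 10 mg/kg i.p. Vascular permeability assessed at 30 min after zymosan. Exudate LTB4 (ELISA) and peritoneal immune cell infiltration assessed at 4 h. Two-tailed unpaired t-test of log data.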

Data set [11] concerns Mus musculus. The data set can be described thus: Antiinflammatory activity in zymosan-induced CD-1 mouse peritonitis model assessed as reduction in LTB4 level at 10 mg/kg, ip preincubated with compound for 30 mins followed by zymosan addition and measured after 4 hrs by ELISA. In kind it is functional, organism-based. As to conditions: time 270.0 min. The gist of the method:
as §2

Data set [12] deals with Mus musculus. The data set can be described thus: Antiinflammatory activity in zymosan-induced CD-1 mouse peritonitis model assessed as reduction in immune cell infiltration into peritoneal cavity at 10 mg/kg, ip preincubated with compound for 30 mins followed by zymosan addition and measured after 4 hrs. As to conditions: time 270.0 min. In kind it is functional, organism-based. The essentials: as §2

Data set [13] can be described thus: Drug concentration in peritoneal exudate of CD-1 mouse at 30 mg/kg, po after 30 mins. In kind it is ADME, organism-based, Peritoneal fluid. The note with it: read-out: Ct. The gist of the method: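 Oral dosing at 30 mg/kg in zymosan peritonitis; mice killed 30 min after zymosan injection. Compound concentrations measured in plasma and in peritoneal exudate.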

In data set [14] the test system is Mus musculus. The experiment in a line: Antiinflammatory activity in zymosan-induced CD-1 mouse peritonitis model assessed as reduction in LTC4 level at 3 mg/kg, po preincubated with compound for 60 mins followed by zymosan addition and measured after 30 mins by ELISA. Format: functional, organism-based. The note with it: time 90.0 min. The essentials:
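Oral dosing at 3 mg/kg in zymosan-induced peritonitis; mice killed 30 min after zymosan; LTC4 in peritoneal exudate measured by ELISA; two-tailed unpaired t-test of log data.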
For orientation: ELISA stands for enzyme-linked immunosorbent assay.

Data set [15] concerns Mus musculus. The experiment in a line: Antiinflammatory activity BALB/c mouse assessed as restoration of salbutamol-induced adrenergic bronchial relaxation at 10 mg/kg, po administered on day 0 and 7 and measured upto 21 days. Format: functional, organism-based. As to conditions: time day <=21.

`C/C(=C\CC/C(C)=C/CC[C@]1(C)CCc2c(C)c(O)c(C)c(C)c2O1)CCC=C(CO)CO`: the concentration at 1 h in data set [1] is 30 nM. Also, in [2], the Drug metabolism result is “Metabolite_Detected”. In addition, the inhibition entry in data set [3], in [4] and in data set [5] was “inactive” in each case. The outcome with Keratinocyte [6], in the data set on Keratinocyte [7], in the data set with Keratinocyte [8], in the data set with Mus musculus [10], with Mus musculus [11] and with Mus musculus [12] was Active. In addition, the outcome with Mus musculus [14] and with Mus musculus [15] was Active. Further, the outcome in the data set with Keratinocyte [9] was inactive. Further, in data set [13], the concentration at 0.5 h stood at 0.5 nM.
